Test results reported in ChEMBL document CHEMBL1122207, “Antitumor agents. 2. Bisguanylhydrazones of anthracene-9,10-dicarboxaldehydes” (1982).

How the values were obtained:
Type in all cases: functional
[1] = species on record: Mus musculus; experiment: Anticancer activity measured as the number of survivors of the total treated mice with P-388 leukemia at 30 days.
Procedure, shortened: (§1)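 BDF1 or CDF1 mice given 10^6 ascitic P-388 leukemia cells ip, then treated ip on days 1, 5 and 9. Cures are survivors over total treated at 30 days.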

[2] = species on record: Mus musculus; experiment: Cures is the number of survivors of the total treated mice (10) with B-16 melanoma, at 60 days.
Procedure, shortened: (§2)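 BDF1 mice were implanted ip with a homogenate from 0.05 g of B-16 melanoma and dosed ip on days 1-9. Cures are survivors over total at 60 days.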

[3] = system: Mus musculus; experiment: Percent increase in median life span of BDF1 mice with B-16 melanoma at dose 12 mg/kg administered intraperitoneally; conditions: BDF1, B16, ip, route intraperitoneal
Procedure, shortened: (§3)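 BDF1 mice were implanted ip with a homogenate from 0.05 g of B-16 melanoma. Ip dosing ran on days 1-9, starting 24 h after implant, in dose-response studies following NCI protocols. The read-out was percent increase in life span (ILS). T/C ≥125% was taken as significant.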

[4] = system: Mus musculus; experiment: Percent increase in median life span of BDF1 mice with P-388 leukemia at dose 25 mg/kg administered intraperitoneally; conditions: BDF1, P388, ip, route intraperitoneal
[5] = system: Mus musculus; experiment: Percent increase in median life span of BDF1 mice with P-388 leukemia at dose 6.25 mg/kg administered intraperitoneally; conditions: BDF1, P388, ip, route intraperitoneal
[6] = species on record: Mus musculus; experiment: Cures is the number of survivors of the total treated mice (12) with P-388 leukemia, at 30 days.; procedure, shortened: as §1
[7] = system: Mus musculus; experiment: Percent increase in median life span of BDF1 mice with B-16 melanoma at dose 3.1 mg/kg administered intraperitoneally; conditions: BDF1, B16, ip, route intraperitoneal; procedure, shortened: as §3
[8] = system: Mus musculus; experiment: Percent increase in median life span of BDF1 mice with P-388 leukemia at dose 200 mg/kg administered intraperitoneally; conditions: BDF1, P388, ip, route intraperitoneal
[9] = system: Mus musculus; experiment: Percent increase in median life span of BDF1 mice with P-388 leukemia at dose 50 mg/kg administered intraperitoneally; conditions: BDF1, P388, ip, route intraperitoneal
[10] = species on record: Mus musculus; experiment: Number of survivors of the total treated mice with B-16 melanoma, at 60 days.; procedure, shortened: as §2
[11] = system: Mus musculus; experiment: Percent increase in median life span of BDF1 mice with B-16 melanoma at dose 50 mg/kg administered intraperitoneally; conditions: BDF1, B16, ip, route intraperitoneal; procedure, shortened: as §3
[12] = system: Mus musculus; experiment: Percent increase in median life span of BDF1 mice with B-16 melanoma at dose 12.5 mg/kg administered intraperitoneally; conditions: BDF1, B16, ip, route intraperitoneal; procedure, shortened: as §3
[13] = system: Mus musculus; experiment: Percent increase in median life span of BDF1 mice with B-16 melanoma administered intraperitoneally; procedure, shortened: as §3
[14] = system: Mus musculus; experiment: Percent increase in median life span of BDF1 mice with P-388 leukemia at dose 12.5 mg/kg administered intraperitoneally; conditions: BDF1, P388, ip, route intraperitoneal

Cl.Cl.N/C(=N\N=C\c1c2ccccc2c(/C=N/N/C(N)=N/CCO)c2ccccc12)NCCO
Cures [1]: 0
Cures [2]: 1
ILS at 12 mg/kg [3]: 80%
ILS at 25 mg/kg [4]: 90%

CCN(CC)CC/N=C(\S)N/N=C/c1c2ccccc2c(/C=N/N/C(S)=N/CCN(CC)CC)c2ccccc12.Cl.Cl
Cures [1]: 0
ILS at 6.25 mg/kg [5]: 95%

Cl.Cl.Fc1ccc2c(/C=N/NC3=NCCN3)c3ccccc3c(/C=N/NC3=NCCN3)c2c1
Cures [6]: 3
ILS at 6.25 mg/kg [5]: 123%
ILS at 3.1 mg/kg [7]: 183%
Cures [2]: 4

N/N=C(\S)N/N=C/c1c2ccccc2c(/C=N/N/C(S)=N/N)c2ccccc12
Cures [1]: 0
ILS at 200 mg/kg [8]: 0%

Cl.Cl.N=C(NCc1cccs1)N/N=C/c1c2ccccc2c(/C=N/NC(=N)NCc2cccs2)c2ccccc12
Cures [1]: 0
ILS at 50 mg/kg [9]: 90%
Cures [10]: 0
ILS at 12 mg/kg [3]: 75%

CC1(/C=N/NC2=NCCN2)c2ccccc2C(C)(/C=N/NC2=NCCN2)c2ccccc21 (stereo unspecified)
ILS at 50 mg/kg [11]: 0%
ILS at 200 mg/kg [8]: 0%

C(=N\NC1=NCc2ccccc2CN1)/c1c2ccccc2c(/C=N/NC2=NCc3ccccc3CN2)c2ccccc12
Cures [1]: 0
ILS at 200 mg/kg [8]: 30%

CN1CCN(C)C1=N/N=C/c1c2ccccc2c(/C=N/N=C2N(C)CCN2C)c2ccccc12
Cures [1]: 0
ILS at 200 mg/kg [8]: 0%

C(=N\Nc1ccccn1)/c1c2ccccc2c(/C=N/Nc2ccccn2)c2ccccc12
Cures [1]: 0
ILS at 200 mg/kg [8]: 0%

C(=N\Nc1nc2ccccc2s1)/c1c2ccccc2c(/C=N/Nc2nc3ccccc3s2)c2ccccc12
Cures [1]: 0
ILS at 200 mg/kg [8]: 0%

N=C(N/N=C/c1c2ccccc2c(/C=N/NC(=N)NC2CCCCC2)c2ccccc12)NC1CCCCC1
Cures [1]: 0
ILS at 50 mg/kg [9]: 73%
Cures [10]: 0
ILS at 12 mg/kg [3]: 80%

Cc1ccc(S(=O)(=O)N/N=C/c2c3ccccc3c(/C=N/NS(=O)(=O)c3ccc(C)cc3)c3ccccc23)cc1
Cures [1]: 0
ILS at 200 mg/kg [8]: 0%

N=C(NCc1ccccc1)N/N=C/c1c2ccccc2c(/C=N/NC(=N)NCc2ccccc2)c2ccccc12
Cures [1]: 0
Cures [10]: 0
ILS at 12 mg/kg [3]: 47%
ILS at 25 mg/kg [4]: 68%

Cl.Cl.Clc1ccc2c(c1)C(/C=N/NC1=NCCN1)c1ccccc1C2/C=N/NC1=NCCN1 (stereo unspecified)
ILS at 50 mg/kg [9]: 100%
ILS at 12.5 mg/kg [12]: 230%
Cures [2]: 5

CCCO.Clc1cccc2c1C(/C=N/NC1=NCCN1)c1cccc(Cl)c1C2/C=N/NC1=NCCN1 (stereo unspecified)
ILS at 50 mg/kg [11]: 0%
ILS at 200 mg/kg [8]: 0%

CN(C)CCCCCCC/N=C(\S)N/N=C/c1c2ccccc2c(/C=N/N/C(S)=N/CCCCCCCN(C)C)c2ccccc12.Cl
Cures [1]: 0
ILS at 6.25 mg/kg [5]: 39%
ILS [13]: 0%

CC(C)/N=C(/N/N=C/c1c2ccccc2c(/C=N/N=C(NC(C)C)NC(C)C)c2ccccc12)NC(C)C
Cures [1]: 0
ILS at 50 mg/kg [9]: 50%
Cures [10]: 0
ILS [13]: 0%

COc1ccc(OC)c2c1C(/C=N/NC1=NCCN1)c1ccccc1C2/C=N/NC1=NCCN1 (stereo unspecified)
ILS at 200 mg/kg [8]: 0%

NC(=O)N/N=C/c1c2ccccc2c(/C=N/NC(N)=O)c2ccccc12
Cures [1]: 0
ILS at 200 mg/kg [8]: 0%

Cc1ccc2c(/C=N/NC3=NCCN3)c3ccccc3c(/C=N/NC3=NCCN3)c2c1Cl.Cl.Cl
Cures [1]: 0
ILS at 12.5 mg/kg [14]: 130%
ILS at 12.5 mg/kg [12]: 220%
Cures [2]: 4

CN(C)CC(=O)N/N=C/c1c2ccccc2c(/C=N/NC(=O)CN(C)C)c2ccccc12.Cl.Cl
Cures [1]: 0
ILS at 200 mg/kg [8]: 0%

C(=N\NC1=NCCCCN1)/c1c2ccccc2c(/C=N/NC2=NCCCCN2)c2ccccc12
Cures [1]: 0
ILS at 12.5 mg/kg [14]: 90%
Cures [2]: 1
ILS at 12 mg/kg [3]: 173%

O=C(N/N=C/c1c2ccccc2c(/C=N/NC(=O)c2cccnc2)c2ccccc12)c1cccnc1
Cures [1]: 0
ILS at 200 mg/kg [8]: 0%

C(=N\NC1=NCCN1)/C1c2ccccc2C(/C=N/NC2=NCCN2)c2ccccc21.Cl.Cl (stereo unspecified)
ILS at 12.5 mg/kg [14]: 72%
ILS at 12.5 mg/kg [12]: 100%
Cures [10]: 0
